In ChEMBL document CHEMBL1156706, “Structure-activity relationships of novel heteroaryl-acrylonitriles as cytotoxic and antibacterial agents” (Eur J Med Chem, 2008):
≈ marks a conversion by molar mass, not a printed value. Calls of active or inactive are those of the source. No cut-off for these calls is given here.

Tests used:
[1] = test system: YAPC; assay: Cytotoxicity against human YAPC cells after 96 hrs by microtiter assay; type: functional, cell-based
Method in brief: (§1)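 DSMZ cell lines in RPMI 1640 with 10% FCS. DMF stocks diluted 1000-fold into medium. Continuous exposure 96 h at 37 °C, 5% CO2. Adherent cells stained with crystal violet. IC50 (50% growth inhibition vs untreated control) obtained by least-squares fitting of dose–response curves, averaging 2–5 independent determinations.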

[2] = test system: RT-112; assay: Cytotoxicity against human RT112 cells after 96 hrs by microtiter assay; type: functional, cell-based; details: RT-112, 96 h; method in brief: as §1
[3] = test system: DAN-G; assay: Cytotoxicity against human DAN-G cells after 96 hrs by microtiter assay; type: functional, cell-based; method in brief: as §1
[4] = test system: A-427; assay: Cytotoxicity against human A427 cells after 96 hrs by microtiter assay; type: functional, cell-based; details: A-427, 96 h; method in brief: as §1
[5] = Cytotoxicity against human LCLC-103H cells after 96 hrs by microtiter assay; type: functional, cell-based; method in brief: as §1
[6] = test system: Staphylococcus epidermidis; assay: Antibacterial activity against Staphylococcus epidermis NCTC 14990 after 24 hrs; type: functional, organism-based; details: NCTC 14990, 24 h
Method in brief: (§2)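 Overnight culture diluted in Mueller–Hinton broth to 10^5 CFU/ml. Compounds dissolved in DMSO and diluted twofold in broth over 0.24–62.5 […]. Tubes inoculated and incubated 24 h at 37 °C. MIC taken as the lowest concentration with no visible growth. Clear tubes were subcultured onto Mueller–Hinton agar, and MBC was taken as the minimal concentration killing the organisms after 24 h.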

[7] = test system: 5637; assay: Cytotoxicity against human 5637 cells after 96 hrs by microtiter assay; type: functional, cell-based; details: Homo sapiens, 5637, 96 h; method in brief: as §1
[8] = Aqueous solubility in phosphate buffered saline at pH 7.4 after 24 hrs; type: physicochemical
Method in brief: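 Solid added in excess to Dulbecco's PBS, pH 7.4, and stirred in the dark 24 h at room temperature. Suspension filtered through a 0.22 filter. Filtrate absorbance read at each compound's λmax, and dissolved concentration calculated from the extinction coefficient at that wavelength.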

[9] = Cytotoxicity against human KYSE520 cells after 96 hrs by microtiter assay; type: functional, cell-based; details: KYSE-520, 96 h; method in brief: as §1
[10] = test system: RT-4; assay: Cytotoxicity against human RT4 cells after 96 hrs by microtiter assay; type: functional, cell-based; details: RT-4, 96 h; method in brief: as §1
[11] = test system: Staphylococcus aureus; assay: Antibacterial activity against Staphylococcus aureus NCTC 4163 after 24 hrs; type: functional, organism-based; details: NCTC 4163, 24 h; method in brief: as §2
[12] = test system: KYSE-510; assay: Cytotoxicity against human KYSE510 cells after 96 hrs by microtiter assay; type: functional, cell-based; details: KYSE-510, 96 h; method in brief: as §1
[13] = test system: SISO; assay: Cytotoxicity against human SISO cells after 96 hrs by microtiter assay; type: functional, cell-based; method in brief: as §1
[14] = Cytotoxicity against human KYSE70 cells after 96 hrs by microtiter assay; type: functional, cell-based; details: KYSE-70, 96 h; method in brief: as §1
[15] = test system: Enterococcus hirae; assay: Antibacterial activity against Enterococcus hirae NCTC 10541 after 24 hrs; type: functional, organism-based; details: NCTC 10541, 24 h; method in brief: as §2
[16] = test system: MCF7; assay: Cytotoxicity against human MCF7 cells after 96 hrs by microtiter assay; type: functional, cell-based; details: MCF7, 96 h; method in brief: as §1
[17] = test system: HL-60; assay: Cell cycle arrest in human HL60 cells assessed as accumulation at G0/G1 phase at 0.15 uM after 72 hrs by FACS relative to untreated control; type: functional, cell-based
Method in brief: (§3)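 Unsynchronized HL-60 cells treated 24 or 72 h across 0.03–1 µM. Cells fixed in 70% ice-cold ethanol and DNA stained with propidium iodide. Fractions in G0/G1, S and G2/M quantified by flow cytometry and compared with untreated control.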

[18] = test system: HL-60; assay: Cell cycle arrest in human HL60 cells assessed as accumulation at G2/M phase at 0.3 uM after 72 hrs by FACS relative to untreated control; type: functional, cell-based; method in brief: as §3
[19] = test system: HL-60; assay: Cell cycle arrest in human HL60 cells assessed as accumulation at G0/G1 and G2/M phases at 0.15 uM after 72 hrs by FACS relative to untreated control
[20] = test system: HL-60; assay: Cell cycle arrest in human HL60 cells assessed as accumulation at G0/G1 phase at 0.3 uM after 72 hrs by FACS relative to untreated control; type: functional, cell-based; method in brief: as §3
[21] = test system: HL-60; assay: Cell cycle arrest in human HL60 cells assessed as accumulation at G0/G1 and G2/M phases at 0.3 uM after 72 hrs by FACS relative to untreated control
[22] = test system: HL-60; assay: Cell cycle arrest in human HL60 cells assessed as accumulation at G2/M phase at 0.15 uM after 72 hrs by FACS relative to untreated control; type: functional, cell-based; method in brief: as §3

MIC [6] | solubility at 24 h [8] | MIC [11] | MIC [15] | Compound | IC50 [1] | IC50 [2] | IC50 [3] | IC50 [4] | IC50 [5] | IC50 [7] | IC50 [9] | IC50 [10] | IC50 [12] | IC50 [13] | IC50 [14] | IC50 [16] | further results
111 µM (≈ 31.2 µg/mL) | < 0.1 µM | 111 µM (≈ 31.2 µg/mL) | > 222 µM | N#C/C(=C\c1ccc([N+](=O)[O-])o1)c1nc2ccccc2o1 | 2860 nM | 1410 nM | 3000 nM | 1130 nM | 1330 nM | 1650 nM | 1680 nM | 3980 nM | 7000 nM | 2860 nM | 2910 nM | 2870 nM | –
3.2 µM (≈ 0.948 µg/mL) | – | 6.4 µM (≈ 1.9 µg/mL) | > 210 µM | N#C/C(=C\c1ccc([N+](=O)[O-])s1)c1nc2ccccc2[nH]1 | 210 nM | 440 nM | 600 nM | 150 nM | 210 nM | 190 nM | 130 nM | 530 nM | 400 nM | 480 nM | 190 nM | 260 nM | Activity [17]: Active; Activity [18]: Active; Activity [19]: Active; Activity [20]: Active; Activity [21]: Active; Activity [22]: Active
> 210 µM | 0.7 µM (≈ 0.208 µg/mL) | > 210 µM | > 210 µM | N#C/C(=C\c1ccc([N+](=O)[O-])o1)c1nc2ccccc2s1 | 2250 nM | 1780 nM | 3840 nM | 1210 nM | 1470 nM | 2370 nM | 2000 nM | 4300 nM | 5440 nM | 2500 nM | 2380 nM | 3330 nM | –
12 µM (≈ 3.76 µg/mL) | < 0.1 µM | 12 µM (≈ 3.76 µg/mL) | > 200 µM | N#C/C(=C\c1ccc([N+](=O)[O-])s1)c1nc2ccccc2s1 | 420 nM | 750 nM | 720 nM | 380 nM | 880 nM | 620 nM | 460 nM | 920 nM | 930 nM | 640 nM | 510 nM | 830 nM | –
